This is a sample that favours compounds with a hit; in the whole collection about 4.6% have one here.
OX1R antag-1: antagonists of human orexin 1 receptor; O43613; CHO/OX1R cells, Fluo-8 calcium fluorescence, orexin A; inhibition, % at 5 µM; 330,000 tested, 0.43% active; AID 434989;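 active = inhibition above its plate's threshold, mean inhibition of all tested compounds on the plate plus 3 SD, cut at about 37% in these data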;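 note: 0% = orexin A challenge wells and 100% = SB-334867-A antagonist wells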
TAAR1 antagonist: human TAAR1 antagonism. Q96RJ0. CHO RD-HGA16 TAAR1, Fluo-8 calcium fluorescence, antagonist. inhibition, % at 3 µM. 360,000 tested, 1.5% active. AID 624466;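 active = inhibition above a per-plate cutoff, the mean inhibition of test compounds on that plate plus 3 SD, cut at about 49% in these data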;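 note: 0% = DMSO plus EC80 beta-PEA response and 100% = DMSO alone without agonist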
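Test system – hTAAR1-expressing CHO RD-HGA16 cells, Gα16-coupled · Also added – β-PEA at EC80 concentration, post-compound challenge · Compound – 3 µM, single point · Incubation – dye loading 75 min at 37 °C, then 30 min room temperature · Measured by – Fluo-8 intracellular calcium dye fluorescence, real-time kinetic reads · Benchmarks – vehicle and agonist controls · Replicates – singlicate, one well per test compound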
TAAR1 agonist: human TAAR1 agonism | Q96RJ0 | CHO RD-HGA16 TAAR1, Fluo-8 calcium fluorescence; vehicle wells 0%, saturating PEA agonist 100% | activation, % at 3 µM | 360,000 tested, 0.99% active;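 active = activation above the mean activation of all test compounds in the run plus 3 SD, cut at about 38% in these data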
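Signal – calcium-sensitive Fluo-8 signal, excitation 470-495, emission 515-575 nm · System – RD-HGA16 (CHO) cells co-expressing Gα16 and hTAAR1 · Incubation – 17-24 h seeding, 75 min 37 °C dye, 30 min RT · Compound dosing – 3 µM single concentration · Repeats – no replicates (n 1)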
CHO parental Ca: counter-screen for OX1R antagonists: effect in parental CHO cells; parental CHO-K1, ATP-induced calcium, Fluo-8 fluorescence; inhibition, % at 5.6 µM; 330,000 tested, 0.63% active;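 active = inhibition above that plate's mean sample inhibition plus 3 SD, cut at about 26% in these data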;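 note: 0% = ATP-challenged DMSO wells and 100% = DMSO wells without ATP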
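Assay system: untransfected parental CHO cell line. Also added: ATP agonist challenge. Dosing: one dose, 5.6 µM nominal. Measured by: Fluo-8 fluorescence. Read-out: % inhibition. Benchmarks: ATP wells versus no-ATP DMSO wells. Repeats: no replicates.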
OX1R antag-2: OX1R (human) antagonism. O43613. 330,000 tested, 1.8% active. OX1R-expressing cells, FRET antagonist read-out. inhibition, % at 6.6 µM; in the data active = inhibition mostly above about 38%, no sharp cut-off; inactive = mostly below about 40%;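 note: 0% = agonist challenge alone and 100% = reference antagonist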
GPR7 antagonist: antagonists of human GPR7 (neuropeptides B/W receptor 1); P48145; GPR7-expressing cells, fluorescence antagonist assay; inhibition, % at 4.4 µM; 290,000 tested, 1.1% active; AID 1861; in the data active = inhibition above about 16%, passing the limit was not always enough;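 note: cells stimulated with the agonist NPW; 0% = agonist with vehicle and 100% = vehicle without agonist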
Target sequence (P48145 whole entry, looked up): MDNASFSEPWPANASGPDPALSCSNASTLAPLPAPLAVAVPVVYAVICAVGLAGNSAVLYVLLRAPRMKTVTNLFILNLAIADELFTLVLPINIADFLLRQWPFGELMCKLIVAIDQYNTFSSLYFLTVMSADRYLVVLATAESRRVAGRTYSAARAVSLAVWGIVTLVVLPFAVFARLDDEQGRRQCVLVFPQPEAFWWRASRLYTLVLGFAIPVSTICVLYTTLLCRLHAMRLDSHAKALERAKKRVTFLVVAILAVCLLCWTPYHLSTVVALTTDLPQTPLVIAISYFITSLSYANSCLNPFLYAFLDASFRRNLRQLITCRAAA
TAAR1 nonsel count: nonselective antagonist in TAAR1 antagonist counter-screen; 2,400 tested, 77% active; shares compounds with TAAR1 antagonist; inhibition, % at 3 µM; counterscreen cell line, calcium fluorescence, antagonist mode; in the data active = inhibition above about 22%;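 note: CHO-Ga16 host cells stimulated with ATP at an EC80 level; 0% = agonist EC80 plus vehicle and 100% = vehicle without agonist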
TAAR1 antag conf: human TAAR1 antagonism, confirmed; shares compounds with TAAR1 antagonist; AID 651785; inhibition, % at 3 µM; TAAR1-expressing cells, fluorescence antagonist read-out; 2,400 tested, 40% active; in the data active = inhibition above about 49%;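 note: CHO-Ga16 host cells challenged with agonist PEA near its EC80; 0% = agonist at EC80 plus vehicle and 100% = vehicle with no agonist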
Ga16 ag counter: nonselective Ga16 agonism, counter-screen; shares compounds with TAAR1 antagonist; Ga16-expressing cells, calcium fluorescence, agonist counterscreen; activation, % at 3 µM; 2,400 tested, 18% active; in the data active = activation above about 12%;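 note: 0% = vehicle wells and 100% = saturating stimulus response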
TAAR1 ag count: activates human TAAR1 in antagonist counter-screen. shares compounds with TAAR1 antagonist. hTAAR1 cell line, fluorescence activation, agonist mode. activation, % at 3 µM. 2,400 tested, 2% active. AID 651955; in the data active = activation above about 37%;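 note: CHO cells stably expressing TAAR1 with calcium dye readout; 0% = DMSO vehicle and 100% = full agonist response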
The depositor's hits bear a star; nt = no result shown; ! = not confirmed by another sample.

SMILES	OX1R antag-1	TAAR1 antagonist	TAAR1 agonist	CHO parental Ca	OX1R antag-2	GPR7 antagonist	TAAR1 nonsel count	TAAR1 antag conf	Ga16 ag counter	TAAR1 ag count
O=C(/C=C/c1ccc(Cl)cc1)Nc1ccc(N2CCOCC2)cc1	-20	-8	0	-13	20	-7	nt	nt	nt	nt
COc1cc(/C=C2/C(=N)N3C=CSC3=NC2=O)ccc1OCCCOc1ccccc1C	-8	64*	14	-18	8	13	26*	43	4	4
CCOC(=O)CC(NC(=O)Cn1nnc(-c2ccccc2F)n1)c1ccc(OC)cc1 (centres undefined)	-33	4	5	-5	15	4	nt	nt	nt	nt
COc1cccc(NC(=O)N2CCN(c3nc(-c4cccc(OC)c4)cs3)CC2)c1	-21	73*	3	4	5	-7	35*	43	7	1
CCn1c(=O)cc(SCC(=O)N2CCN(Cc3ccc4c(c3)OCO4)CC2)c2ccccc21	-36	0	12	-22	9	1	nt	nt	nt	nt
Cc1cccn2cc(COc3ccc(-c4ccccc4)cc3)nc12	nt	-26	1	nt	nt	-8	nt	nt	nt	nt
CSc1ccccc1NC(=O)CO/N=C(\C)c1cc2ccccc2o1	-38	30	11	-22	23	-2	nt	nt	nt	nt
O=C(Nc1cccc(S(=O)(=O)C(F)F)c1)c1ccc(S(=O)(=O)N2CCCCC2)cc1	-8	64*	15	2	21	-5	35*	37	9	4
CCOCCCNC(=O)C(c1ccc(Cl)cc1)N(Cc1cccs1)C(=O)c1ccccn1 (centres undefined)	-34	71*	18	3	7	3	21	38	9	10
Cc1cccc(N2CCN(C(=O)/C=C/c3cccs3)CC2)c1C	-24	-2	-2	-12	22	9	nt	nt	nt	nt
Cc1ccccc1NC(=O)Cc1nc(COC(=O)Cc2c(F)cccc2Cl)cs1	-26	7	-3	-27	8	nt	nt	nt	nt	nt
CC(C)Oc1ccccc1-c1cc(C(=O)N/N=C/c2cccnc2)c2ccccc2n1	-23	50*	9	-27	20	-24	21	30	6	5
COc1ccc(-c2csc3nc(-c4cccnc4)nc(N4CCC(C(N)=O)CC4)c23)cc1OC	-9	53*	20	-20	11	-8	18	33	9	8
COc1ccccc1N/C(N)=N/c1nc(C)cc(C)n1	-26	-6	2	-11	1	-9	nt	nt	nt	nt
Cc1c(C(=O)NNS(=O)(=O)c2ccccc2Cl)sc(=S)n1C	3	-6	5	2	11	2	nt	nt	nt	nt
O=C(c1ccc(CS(=O)Cc2ccc(Cl)cc2)o1)N1CCN(c2ccc(F)cc2)CC1 (centres undefined)	-30	72*	24	-8	7	9	15	11	4	5
COc1cc(/C=N/NC(=O)c2cc(-c3cccc(OC(C)C)c3)nc3ccccc23)ccc1O	-36	54*	1	-49	12	nt	16	48	4	11
COc1ccc(N2CCN(C(=O)c3ccc(NS(=O)(=O)c4cccc(F)c4)cc3)CC2)cc1	-10	28	9	-7	12	-5	nt	nt	nt	nt
O=C(C[C@H]1C/C=C\CCCC(=O)OC[C@H]2CCCN2C1=O)NCCO	12	3	9	1	12	nt	nt	nt	nt	nt
Cc1ccc(OCC(=O)Nc2cccc(-c3nnc(-c4ccccc4)o3)c2)c(C)c1	-23	66*	15	-16	14	-13	41*	64*	7	5
O=C(Cn1cnc2cc([N+](=O)[O-])ccc2c1=O)Nc1ccc(Br)cc1	-13	8	2	-10	9	-4	nt	nt	nt	nt
COc1cc(NC(=O)c2csc(-c3ccncc3)n2)cc(C(=O)Nc2cccc(C(F)(F)F)c2)c1	-21	74*	9	-17	27	nt	35*	55*	6	5
